Source: ChEMBL document CHEMBL1208725, “Prostaglandin phospholipid conjugates with unusual biophysical and cytotoxic properties” (Bioorg Med Chem Lett, 2010)
Calls of active or inactive are those of the source. No cut-off for these calls is given here.

Assays:
[1] = test system: secretory phospholipase A2; experiment: Chemical stability of the compound in presence of snake venom secretory phospholipase A2 after 48 hrs by MALDI-TOF MS analysis; type: physicochemical; conditions: read-out: Stability
How it was run: (§1)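 Formulated lipid suspensions (extruded through a 100 nm filter) were incubated with purified snake venom sPLA₂ (Agkistrodon piscivorus piscivorus and Naja mossambica mossambica) with stirring at 37 °C. Samples were taken at 2, 24 and 48 h for MALDI-TOF MS. The matrix was DHB and CF₃COONa in methanol with DPPG as internal standard. Hydrolysis was estimated as conversion of the conjugate.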

HT-29 [2] = experiment: Cytotoxicity against human HT-29 cells after 24 hrs by MTT assay; type: functional, cell-based; conditions: HT-29, 24 h
How it was run: (§2)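 Colon cancer cells were incubated with the substances for 24 h. Viability was then read by MTT assay 48 h after incubation. IC₅₀ values are mean SD, n ≥ 3.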

HT-29 [3] = experiment: Cytotoxicity against human HT-29 cells after 24 hrs by MTT assay in presence of snake venom secretory phospholipase A2; type: functional, cell-based; conditions: HT-29, 24 h
COLO 205 [4] = experiment: Cytotoxicity against human COLO205 cells after 24 hrs by MTT assay; type: functional, cell-based; conditions: COLO 205, 24 h; how it was run: as §2
COLO 205 [5] = experiment: Induction of apoptosis in human COLO205 cells at 20 uM; type: functional, cell-based
COLO 205 [6] = experiment: Induction of apoptosis in human COLO205 cells assessed as complete cell death at 100 uM; type: functional, cell-based
[7] = Chemical stability of the compound in presence of snake venom secretory phospholipase A2 after 24 hrs by MALDI-TOF MS analysis; type: physicochemical; how it was run: as §1

Row | Compound | remaining at 48 h [1] [%] | IC50 (HT-29 [2]) [µM] | IC50 (HT-29 [3]) [µM] | IC50 (COLO 205 [4]) [µM] | Activity (COLO 205 [5]) | Activity (COLO 205 [6]) | Stability [7]
1 | CCCCC/C=C/C=C1\C(=O)C=C[C@H]1C/C=C/CCCC(=O)O[C@H](COCCCCCCCCCCCCCCCCCC)COP(=O)(O)OC[C@@H](O)CO | 70 | 6 | 2.2 | 9 | Active | Active | –
2 | CCCCC/C=C/C=C1\C(=O)C=C[C@H]1C/C=C/CCCC(=O)O[C@H](COC(=O)CCCCCCCCCCCCCCCCC)COP(=O)([O-])OC[C@@H](O)CO.[Na+] | – | 32 | 6.4 | 17 | Active | Active | Unstable
3 | CCCCC/C=C/C=C1\C(=O)C=C[C@@H]1C/C=C/CCCC(=O)O | – | 1.6 | – | 4 | – | – | –
